Data taken from ChEMBL document CHEMBL1149675, “Structure-activity relationship of chalcones and related derivatives as ligands for detecting of beta-amyloid plaques in the brain” (Bioorg Med Chem, 2007).
Calls of active or inactive are those of the source. The calls are words filed in the database; no cut-off is given here.

molecular target: not listed separately; assay: Displacement of [125I]DMIC from amyloid beta 1-42 aggregates; design: species or system Homo sapiens; settings: not given

Point of comparison: `CN(C)c1ccc(/C=C/C(=O)c2ccc(I)s2)cc1`, Ki 0.0039 µM. Against it:
- CNc1ccc(C(=O)/C=C/c2ccc(I)cc2)cc1 — 6.1-fold higher, 0.0239 µM
- O=C(/C=C/c1ncc[nH]1)c1ccc(I)cc1 — 200-fold higher, 0.797 µM
- CN(C)c1ccc(/C=C/C(=O)c2ccc(Br)o2)o1 — higher, > 10 µM
- O=C(/C=C/c1ccco1)c1ccc(I)cc1 — 230-fold higher, 0.908 µM
- O=C(/C=C/c1nccs1)c1ccc(I)cc1 — higher, > 10 µM
- Nc1c(/N=N/c2ccc(-c3ccc(/N=N/c4cc(S(=O)(=O)O)c5ccccc5c4N)cc3)cc2)cc(S(=O)(=O)O)c2ccccc12 [CONGO RED] — higher, > 10 µM
- CN(C)c1ccc(/C=C/C(=O)c2ccc(I)s2)s1 — 35-fold higher, 0.137 µM
- CN(C)c1ccc(/C=C/C(=O)c2ccc(Br)o2)s1 — 680-fold higher, 2.65 µM
- Nc1ccc(/C=C/C(=O)c2ccc(I)s2)cc1 — 31-fold higher, 0.121 µM
- CN(C)c1ccc(C(=O)/C=C/c2ccc(Br)s2)cc1 — 27-fold higher, 0.106 µM
- CN(C)c1ccc(C(=O)/C=C/c2ccc(I)cc2)cc1 — 3.4-fold higher, 0.0133 µM
- CN(C)c1ccc(/C=C/C(=O)c2ccc(I)cc2)o1 — 290-fold higher, 1.13 µM
- O=C(/C=C/c1ccccc1)c1ccc(I)cc1 — 39-fold higher, 0.151 µM
- Cc1ccc2c(c1)sc(-c1ccc(N(C)C)cc1)[n+]2C [THIOFLAVIN T] — higher, > 10 µM
- CN(C)c1ccc(/C=C/C(=O)c2ccc(I)s2)o1 — 410-fold higher, 1.61 µM
- CN(C)c1ccc(/C=C/C(=O)c2ccc(I)cc2)s1 — 29-fold higher, 0.113 µM
- O=C(/C=C/c1ccoc1)c1ccc(I)cc1 — 32-fold higher, 0.125 µM
- Nc1ccc(C(=O)/C=C/c2ccc(I)cc2)cc1 — 64-fold higher, 0.248 µM
- O=C(/C=C/c1cccs1)c1ccc(I)cc1 — 26-fold higher, 0.102 µM
- CNc1ccc(C(=O)/C=C/c2ccc(Br)s2)cc1 — 51-fold higher, 0.198 µM
- Nc1ccc(C(=O)/C=C/c2ccc(Br)s2)cc1 — 120-fold higher, 0.476 µM
- CN(C)c1ccc(/C=C/C(=O)c2ccc(Br)o2)cc1 — 32-fold higher, 0.126 µM
- O=C(/C=C/c1ccsc1)c1ccc(I)cc1 — 24-fold higher, 0.093 µM
- CNc1ccc(/C=C/C(=O)c2ccc(I)s2)cc1 — 3.6-fold higher, 0.0141 µM

species on record: Mus musculus; assay: Binding affinity for beta amyloid plaques in Alzheimer's mouse model brain; settings: not given
Summary of the method: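 Paraffin sections, 5 µm, of formaldehyde-fixed Alzheimer's model mouse brain. Deparaffinised, held in PBS 30 min, stained with compound at 100 µM in 50% ethanol, washed in PBS 15 min, then mounted. Fluorescence read by confocal microscopy at 458 excitation and 540–580 emission. Serial sections immunostained for β-amyloid with DAB.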

In the case of `CN(C)c1ccc(/C=C/C(=O)c2ccc(I)s2)cc1`, the Activity is reported as “Active”.

test system: Brain; assay: Biodistribution in ddY mouse brain at 4.2 to 6.3 kBq, iv after 2 mins; type: ADME, organism-based; settings: in vivo
Summary of the method: (§1)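 [125I]-labelled ligand in saline with 10% ethanol, given by tail-vein injection to normal ddY mice (5 weeks old, 23–25 g). Mice killed at set times post-injection. Organs removed and weighed, radioactivity gamma-counted, expressed as % injected dose per gram. Mean (SD) of five mice per time point.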

With `CN(C)c1ccc(/C=C/C(=O)c2ccc([125I])s2)cc1` the Drug uptake was 2.46 % ID/g.

test system: Brain; assay: Biodistribution in ddY mouse brain at 4.2 to 6.3 kBq, iv after 10 mins; type: ADME, organism-based; settings: in vivo; summary of the method: as §1

`CN(C)c1ccc(/C=C/C(=O)c2ccc([125I])s2)cc1` gave a Drug uptake of 0.75 % ID/g.

test system: Brain; assay: Biodistribution in ddY mouse brain at 4.2 to 6.3 kBq, iv after 30 mins; type: ADME, organism-based; settings: in vivo, 0.5 h; summary of the method: as §1

Work on `CN(C)c1ccc(/C=C/C(=O)c2ccc([125I])s2)cc1` yielded a Drug uptake of 0.31 % ID/g.

test system: Brain; assay: Biodistribution in ddY mouse brain at 4.2 to 6.3 kBq, iv after 60 mins; type: ADME, organism-based; settings: in vivo, 1 h; summary of the method: as §1

With `CN(C)c1ccc(/C=C/C(=O)c2ccc([125I])s2)cc1` the Drug uptake was 0.21 % ID/g.
